This passage reports IC50, Ratio and inhibition results from ChEMBL document CHEMBL1132135, “Potent, orally absorbed glucagon receptor antagonists” (Bioorg Med Chem Lett, 1999).

Some results are limits rather than exact numbers.

Experiment [1] deals with T1, Glucagon receptor (Mus musculus, UniProt Q61606). Put plainly: Binding affinity towards glucagon receptor determined by reduction in binding of 125 I-glucagon to the murine glucagon receptor (mGLUR) expressed on CHO cells in presence of Mg+2. It is filed as cell-based. Put shortly:
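Mg2+ added at 5 mM, a physiological level, to the binding medium. IC50 reported in µM, with the number of determinations noted; where no IC50 was reached, percent inhibition is given at a single tested concentration.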

Experiment [2] in a line: Selectivity ratio between the binding value of human glucagon receptor (GGR) with Mg+2 and the value of p38 kinase.
The target of experiment [3] is T2, Glucagon receptor (Homo sapiens, UniProt P47871). Briefly: biochemical. It is filed as cell-based, CHO.
Experiment [4] addresses Mitogen-activated protein kinase 14 (Homo sapiens, UniProt Q16539). Briefly: Inhibitory activity against p38-alpha kinase.
Experiment [5] addresses T2, Glucagon receptor. Put plainly: Binding affinity towards glucagon receptor determined by reduction in binding of [125I]glucagon to the human glucagon receptor (GGR) expressed on CHO cells in presence of Mg+2. Format: cell-based. Put shortly: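 Radioligand binding to the glucagon receptor was run with 5 mM Mg2+ added, described as a physiological concentration.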
Experiment [6] addresses T1, Glucagon receptor. Briefly: Binding affinity towards glucagon receptor determined by reduction in binding of [125I]glucagon to the murine glucagon receptor (GGR) expressed on CHO cells in absence of Mg+2. It is filed as cell-based.
Experiment [7] deals with Glucagon receptor (Mus musculus) (UniProt Q61606). Put plainly: Binding affinity towards glucagon receptor determined by reduction in binding of 125 I-glucagon to the murine glucagon receptor (mGLUR) expressed on CHO cells in presence of Mg+2 at 1 uM. It is filed as cell-based.
Experiment [8] concerns the target T2, Glucagon receptor. Put plainly: Binding affinity towards glucagon receptor determined by reduction in binding of 125 I-glucagon to the human glucagon receptor (hGLUR) expressed on CHO cells in absence of Mg+2 at 2 uM. It is filed as cell-based.

T2 sequence (P47871 whole entry): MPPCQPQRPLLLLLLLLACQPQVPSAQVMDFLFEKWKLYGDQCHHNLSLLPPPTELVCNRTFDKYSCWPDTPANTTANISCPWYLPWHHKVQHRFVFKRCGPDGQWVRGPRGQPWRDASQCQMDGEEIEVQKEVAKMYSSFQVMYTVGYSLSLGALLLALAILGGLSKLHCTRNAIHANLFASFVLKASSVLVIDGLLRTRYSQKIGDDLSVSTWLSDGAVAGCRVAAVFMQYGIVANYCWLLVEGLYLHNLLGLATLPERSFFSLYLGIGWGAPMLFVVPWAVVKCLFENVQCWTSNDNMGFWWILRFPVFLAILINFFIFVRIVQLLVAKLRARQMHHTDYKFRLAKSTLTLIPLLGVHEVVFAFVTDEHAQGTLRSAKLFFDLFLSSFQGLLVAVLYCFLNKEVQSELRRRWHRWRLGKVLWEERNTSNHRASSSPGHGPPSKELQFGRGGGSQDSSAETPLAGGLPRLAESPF
Chain of Glucagon receptor (Mus musculus) (Q61606 whole entry): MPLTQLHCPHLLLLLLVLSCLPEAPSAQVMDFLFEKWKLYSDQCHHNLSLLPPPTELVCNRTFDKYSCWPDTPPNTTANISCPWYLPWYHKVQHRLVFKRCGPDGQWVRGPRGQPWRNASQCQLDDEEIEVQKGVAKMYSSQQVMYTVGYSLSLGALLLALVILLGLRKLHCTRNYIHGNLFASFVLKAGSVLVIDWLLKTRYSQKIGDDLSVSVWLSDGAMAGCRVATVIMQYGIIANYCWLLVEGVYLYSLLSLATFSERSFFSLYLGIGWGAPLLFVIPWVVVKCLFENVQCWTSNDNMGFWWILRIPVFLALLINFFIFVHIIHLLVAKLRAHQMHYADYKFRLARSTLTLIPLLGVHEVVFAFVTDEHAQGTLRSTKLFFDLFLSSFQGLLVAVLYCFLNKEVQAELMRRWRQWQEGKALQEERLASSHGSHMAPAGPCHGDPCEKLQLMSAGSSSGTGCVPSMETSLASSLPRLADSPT
T1 sequence (Q61606 whole entry): as above
Chain of Mitogen-activated protein kinase 14 (Q16539 whole entry): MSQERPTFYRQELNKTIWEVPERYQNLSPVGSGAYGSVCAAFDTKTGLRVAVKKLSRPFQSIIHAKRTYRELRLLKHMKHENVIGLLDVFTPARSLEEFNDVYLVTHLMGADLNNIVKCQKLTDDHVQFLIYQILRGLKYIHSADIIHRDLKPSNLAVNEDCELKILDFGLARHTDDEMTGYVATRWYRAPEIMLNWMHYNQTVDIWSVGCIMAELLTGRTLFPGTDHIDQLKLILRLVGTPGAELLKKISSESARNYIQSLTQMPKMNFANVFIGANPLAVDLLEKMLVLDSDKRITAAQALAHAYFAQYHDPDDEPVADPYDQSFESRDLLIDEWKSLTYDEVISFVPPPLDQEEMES

One may read the IC50 as the concentration that gives 50% inhibition. For `CCCOc1ccccc1-c1cc(-c2ccc(Cl)cc2)[nH]c1-c1ccncc1`, the IC50 at Glucagon receptor [1] is 0.7 µM; at Glucagon receptor [3], 0.008 µM; in experiment [4], 2.84 µM; on Glucagon receptor [5] it was 0.14 µM; on Glucagon receptor [6] it was 0.03 µM. In addition, the Ratio in experiment [2] came to 0.05.

As for `COc1ccc(-c2cc(-c3ccc(F)cc3)c(-c3ccncc3)[nH]2)cc1`, the half-inhibitory concentration (IC50) against Glucagon receptor [3] is 0.59 µM; in experiment [4] it was 2.8 µM.

In the case of `Clc1ccc(-c2ccc(-c3ccncc3)[nH]2)cc1`, the IC50 on Glucagon receptor [1] is above 3 µM; at Glucagon receptor [3], 0.14 µM; in experiment [4] it was above 10 µM; on Glucagon receptor [5], above 3 µM; at Glucagon receptor [6], 0.7 µM.

As for `CCOC(=O)c1cc(-c2ccc(Cl)cc2)[nH]c1-c1ccncc1`, the IC50 on Glucagon receptor [1] is above 3 µM; against Glucagon receptor [3], 0.09 µM; in experiment [4], above 1 µM; at Glucagon receptor [5], 0.4 µM; on Glucagon receptor [6] it was 0.5 µM.

Consider `CC(C)c1cc(-c2ccc(Cl)cc2)[nH]c1-c1ccncc1`, for which the IC50 was above 3 µM at Glucagon receptor [1]; 0.032 µM on Glucagon receptor [3]; above 10 µM in experiment [4]; 0.11 µM at Glucagon receptor [5]; 0.06 µM at Glucagon receptor [6].

On to `CSc1ccc(-c2cc(-c3ccc(F)cc3)c(-c3ccncc3)[nH]2)cc1`, for which the IC50 against Glucagon receptor [3] was 0.29 µM; in experiment [4], 1.23 µM.

In general, inhibition refers to the change of the read-out against control, counted positive when it falls. As to `Fc1ccc(-c2cc(-c3cccc(Cl)c3)[nH]c2-c2ccncc2)cc1`, the Ratio in experiment [2] was determined as 2.3. Further, the inhibition in experiment [7] stood at 28%. In addition, the IC50 against Glucagon receptor [3] turned out to be 0.04 µM; in experiment [4], 0.42 µM; on Glucagon receptor [5], 0.99 µM; at Glucagon receptor [6], 0.46 µM.

On to `Clc1ccc(-c2cc(-c3ccccc3)c(-c3ccncc3)[nH]2)cc1`, for which, in experiment [2], the Ratio was determined as 1.8. Further, the half-inhibitory concentration (IC50) on Glucagon receptor [3] stood at 0.06 µM; in experiment [4] it was 0.21 µM; on Glucagon receptor [5], 0.38 µM.

For the compound `Fc1ccc(-c2cc(-c3ccccc3)[nH]c2-c2ccncc2)cc1`, the IC50 was 0.39 µM against Glucagon receptor [3], 0.8 µM in experiment [4] and 2.7 µM at Glucagon receptor [6].

Turning to `Fc1ccc(-c2cc(-c3ccc(Cl)cc3)[nH]c2-c2ccncc2)cc1`, the Ratio in experiment [2] worked out at 0.57. The inhibition in experiment [7] was found to be 43%. Moreover, the IC50 on Glucagon receptor [3] is 0.08 µM; in experiment [4] it was 1.4 µM; at Glucagon receptor [5] it was 0.8 µM; at Glucagon receptor [6], 0.2 µM.

`C[S+]([O-])c1ccc(-c2cc(-c3ccc(F)cc3)c(-c3ccncc3)[nH]2)cc1` (centres undefined): the figures for the IC50 (against Glucagon receptor [3]; in experiment [4]) were 1.1 µM and 0.67 µM, respectively.

With `CC(C)(C)c1ccc(-c2cc(-c3ccc(F)cc3)c(-c3ccncc3)[nH]2)cc1`, the values for the IC50 (at Glucagon receptor [3]; in experiment [4]) were 0.85 µM and above 10 µM, respectively.

On to `CCOC(=O)c1ccc(-c2cc(-c3ccc(F)cc3)c(-c3ccncc3)[nH]2)cc1`, for which the IC50 at Glucagon receptor [3] is 0.85 µM; in experiment [4], 0.26 µM.

For the compound `COc1ccc(-c2cc(-c3ccc(Cl)cc3)[nH]c2-c2ccncc2)cc1`, the Ratio in experiment [2] was found to be 1.4. Also, in experiment [7], the inhibition came to 16%. The IC50 was determined as 0.1 µM against Glucagon receptor [3], 1.15 µM in experiment [4], 1.6 µM on Glucagon receptor [5] and 0.24 µM on Glucagon receptor [6].

For `Cc1cc(-c2ccc(F)cc2)c(-c2ccncc2)[nH]1`, in experiment [2], the Ratio is above 9. The IC50 against Glucagon receptor [3] was above 3 µM; in experiment [4], 0.32 µM.

Take `O=C(O)c1ccc(-c2cc(-c3ccc(F)cc3)c(-c3ccncc3)[nH]2)cc1`: the IC50 on Glucagon receptor [3] was above 3 µM; in experiment [4], 0.09 µM.

In the case of `CCCOc1cc(Br)ccc1-c1cc(-c2ccc(Cl)cc2)[nH]c1-c1ccncc1`, the IC50 is 0.83 µM on Glucagon receptor [1], 0.004 µM against Glucagon receptor [3], 0.13 µM at Glucagon receptor [5] and 0.049 µM on Glucagon receptor [6].

For `Fc1ccc(-c2cc(-c3ccc(Cl)cc3Cl)[nH]c2-c2ccncc2)cc1`, the Ratio in experiment [2] was 2.2. Also, in experiment [7], the inhibition is 13%. In addition, the IC50 is 0.04 µM on Glucagon receptor [3], 0.42 µM in experiment [4], 0.95 µM on Glucagon receptor [5] and 0.34 µM at Glucagon receptor [6].

Consider `Clc1ccc(-c2cc(-c3ccccc3Br)c(-c3ccncc3)[nH]2)cc1`, for which the Ratio in experiment [2] worked out at 2.3. Further, the figures for the IC50 (against Glucagon receptor [3]; in experiment [4]; on Glucagon receptor [5]) were 0.026 µM, 1 µM and 2.3 µM, respectively.

Take `O=C(O)c1cc(-c2ccc(Cl)cc2)[nH]c1-c1ccncc1`: the values for the IC50 (at Glucagon receptor [3]; in experiment [4]) were above 3 µM and above 1 µM, respectively.

Turning to `CCCCCCOc1ccccc1-c1cc(-c2ccc(Cl)cc2)[nH]c1-c1ccncc1`, the Ratio in experiment [2] was 0.18. The inhibition in experiment [7] worked out at 22%. Further, the half-maximal inhibitory concentration (IC50) on Glucagon receptor [3] was 0.04 µM; in experiment [4], 2.68 µM; on Glucagon receptor [5], 0.5 µM; on Glucagon receptor [6] it was 0.34 µM.

`CN1CCC(c2cc(-c3ccc(F)cc3)c(-c3ccncc3)[nH]2)CC1`: the Ratio in experiment [2] was above 130. At Glucagon receptor [8], this compound came in with an inhibition of 7%. In experiment [4], this compound had an IC50 of 0.02 µM.

Consider `Fc1ccc(-c2cc[nH]c2-c2ccncc2)cc1`, for which the Ratio in experiment [2] was above 18. The values for the concentration for half-maximal inhibition (IC50) (on Glucagon receptor [3]; in experiment [4]; at Glucagon receptor [5]) were above 3 µM, 0.16 µM and above 3 µM, respectively.

In the case of `Nc1ccc(-c2cc(-c3ccc(F)cc3)c(-c3ccncc3)[nH]2)cc1`, the results for the IC50 (on Glucagon receptor [3]; in experiment [4]) were 1.4 µM and 0.19 µM, respectively.

On to `CC(C)Oc1ccccc1-c1cc(-c2ccc(Cl)cc2)[nH]c1-c1ccncc1`, for which the IC50 at Glucagon receptor [1] was above 1 µM; at Glucagon receptor [3], 0.03 µM; in experiment [4], 5.54 µM; on Glucagon receptor [5], 0.91 µM; on Glucagon receptor [6], 0.7 µM. For the same compound, in experiment [2], the Ratio amounted to 0.16.

Consider `CCc1ccc(-c2cc(-c3ccc(F)cc3)c(-c3ccncc3)[nH]2)cc1`, for which the values for the IC50 (against Glucagon receptor [3]; in experiment [4]) were 0.37 µM and 1.36 µM, respectively.

`O=[N+]([O-])c1ccc(-c2cc(-c3ccc(F)cc3)c(-c3ccncc3)[nH]2)cc1`: the IC50 worked out at 0.36 µM against Glucagon receptor [3] and 0.05 µM in experiment [4].

Take `Clc1ccc(-c2cc(-c3ccc(Br)cc3)c(-c3ccncc3)[nH]2)cc1`: the Ratio in experiment [2] is 7.6. In addition, the IC50 against Glucagon receptor [3] is 0.14 µM; in experiment [4], 0.3 µM; at Glucagon receptor [5] it was 2.3 µM.

As for `Fc1ccc(-c2cc(C3CCCCC3)[nH]c2-c2ccncc2)cc1`, the 50% inhibitory concentration (IC50) on Glucagon receptor [1] is above 1 µM; on Glucagon receptor [3], 0.09 µM; in experiment [4] it was 0.18 µM; at Glucagon receptor [5], 0.49 µM; on Glucagon receptor [6], above 1 µM. Also, the Ratio in experiment [2] was 2.7.

As to `Cc1ccc(-c2cc(-c3ccc(F)cc3)c(-c3ccncc3)[nH]2)cc1`, in experiment [2], the Ratio came out at 1.3. For the same compound, the IC50 at Glucagon receptor [3] was 0.25 µM; in experiment [4], 1.69 µM; at Glucagon receptor [5] it was 2.2 µM.

Regarding `C[S+]([O-])c1ccc(-c2cc(-c3ccncc3)c(-c3ccc(F)cc3)[nH]2)cc1` (centres undefined), the inhibition on Glucagon receptor [8] turned out to be 31%. In experiment [4], this compound showed a half-inhibitory concentration (IC50) of 0.0053 µM.

`CSc1ccc(-c2cc(-c3ccncc3)c(-c3ccc(F)cc3)[nH]2)cc1` came in with an inhibition at Glucagon receptor [8] of 0%. Half-maximal inhibition in experiment [4] (IC50) required 0.044 µM.

With `Clc1ccc(-c2cc(C3CCCCC3)c(-c3ccncc3)[nH]2)cc1`, the IC50 at Glucagon receptor [1] is above 3 µM; at Glucagon receptor [3] it was 0.1 µM; in experiment [4], above 10 µM; at Glucagon receptor [5] it was above 3 µM; on Glucagon receptor [6], 0.06 µM.

On to `COc1cccc(-c2cc(-c3ccc(Cl)cc3)[nH]c2-c2ccncc2)c1`, for which the Ratio in experiment [2] amounted to 1.1. Also, the IC50 stood at 0.06 µM at Glucagon receptor [3], 0.42 µM in experiment [4] and 0.45 µM at Glucagon receptor [5].
